Source: article PMC12401554 (Archives of toxicology, 2023)

Tests used:
[1] = ref European Chemicals Agency (ECHA) Classification and Labelling Inventory; cited from earlier work
3D HepaRG spheroids [2] = experiment: CometChip assay; type: cell-based, human; details: for Outcome, CometChip assay / Fold increase of DNA damage over the vehicle control: 24-h exposure; for Fold increase of DNA damage over the vehicle control: at the maximum concentration shown in the table; for BMC50 estimate for DNA strand breakage, rank among the eight nitrosamines: PROAST exponential model
[3] = tested on: CYP2A6-expressing TK6 cells; details: ref Li et al. 2022; cited from earlier work
3D HepaRG spheroids [4] = experiment: HT flow-cytometry-based MN assay in 3D HepaRG spheroids; type: cell-based, human; details: for Fold increase of MN formation over the vehicle control: at the maximum concentration shown in the table
2D HepaRG cells [5] = experiment: HT flow-cytometry-based MN assay in 2D HepaRG cells; type: cell-based, human; details: for Fold increase of MN formation over the vehicle control: at the maximum concentration shown in the table
rat [6] = details: ref Lhasa Carcinogenicity Database; cited from earlier work
2D HepaRG cells [7] = experiment: CometChip assay; type: cell-based, human; details: 24-h exposure; for Fold increase of DNA damage over the vehicle control: at the maximum concentration shown in the table
[8] = tested on: animal species, including frog, rodent, rabbit, and monkey; details: ref Bogovski and Bogovski 1981; cited from earlier work
[9] = ref IARC Monographs, Volumes 1–133; IARC 1978; cited from earlier work
rat [10] = details: ref Ambient water quality criteria for nitrosamines, US Environmental Protection Agency; cited from earlier work
2D HepaRG cells [11] = experiment: ATP assay; type: cell-based, human; details: 24-h exposure, at concentrations up to 10 mM
Procedure, shortened: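 Differentiated HepaRG cells (passages 16–19) replated at 5 × 10^4 cells/well as 2D monolayers and treated 3 days after seeding. Exposure was 24 h at 37 °C in 5% CO2 in differentiation medium, with final DMSO ≤1%. Viability was read by CellTiter-Glo luminescence as %ATP relative to vehicle control, from at least three independent experiments.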

3D HepaRG spheroids [12] = experiment: ATP assay; type: cell-based, human; details: 24-h exposure, at concentrations up to 10 mM
Procedure, shortened: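 Differentiated HepaRG cells (passages 16–19) were seeded at 5 × 10^3 cells per spheroid in ultra-low-attachment plates. On Day 10, 7–8 spheroids were pooled per well and exposed for 24 h at 37 °C in 5% CO2, with final DMSO ≤1%. ATP was measured with the CellTiter-Glo 3D kit as % of vehicle control, from at least three independent experiments.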

3D HepaRG spheroids [13] = experiment: MultiFlow DNA damage assay; type: cell-based, human; details: 3D HepaRG cultures, PROAST exponential model
Procedure, shortened: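 Spheroids were exposed for 24 h in differentiation medium containing 100 ng/ml hEGF, then kept 5 days in the same medium without test compound. They were dissociated with Accutase and stained 1 h at room temperature for γH2A.X, phospho-H3 and P53, then analysed by flow cytometry. Responses are median-fluorescence fold-changes versus vehicle. BMC50 (50% increase over vehicle; 90% CI) came from exponential-model benchmark analysis with compound as covariate.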

Sprague–Dawley rats = details: treated 5 days each week with 1.8 or 12 mg NDIPA for 50 or 40 weeks; ref Lijinsky and Taylor 1979; cited from earlier work
Namalva cells = details: human Burkitt lymphoblastoid cell line, ref Janzowski et al. 1989; cited from earlier work
[14] = tested on: wild-type TK6 cells or TK6 cells transduced with human CYP1A1, 2A6, 2E1, or 3A4 genes; details: ref Li et al. 2022; cited from earlier work

SMILES	ECHA classification [1]	Outcome, CometChip assay (3D HepaRG spheroids [2])	Fold increase of DNA damage over the vehicle control (3D HepaRG spheroids [2]) [fold]	Micronucleus (MN) formation [3]	Phosphorylation of histone H2A.X (γH2A.X) [3]	Outcome, MN assay (3D HepaRG spheroids [4])	Fold increase of MN formation over the vehicle control (3D HepaRG spheroids [4]) [fold]	Outcome, MN assay (2D HepaRG cells [5])	Fold increase of MN formation over the vehicle control (2D HepaRG cells [5]) [fold]	Gold TD50 in rat (rat [6]) [mg/kg/day]	Outcome, CometChip assay (2D HepaRG cells [7])	Fold increase of DNA damage over the vehicle control (2D HepaRG cells [7]) [fold]	IARC group [9]	Oral rat LD50 (rat [10]) [mg/kg]	MN response (in words) (3D HepaRG spheroids [4])	MN response (in words) (2D HepaRG cells [5])	further results
CN(CCCC(=O)O)N=O [NMBA, N-nitroso-N-methyl-4-aminobutyric acid]	Carc.2	+ + (2 ≤ ratio < 5)	2.3	induced	increased	+ (1.5 ≤ ratio < 2)	1.8	− (The ratio ≤ 1.5-fold (p ≥ 0.05 vs. vehicle control, green color))	1.4	0.982	− (The ratio ≤ 1.5-fold (p ≥ 0.05 vs. vehicle control, green color))	1.0					
CN(C)N=O [NDMA, N-nitrosodimethylamine]	Carc.1B	+ + + (ratio ≥ 5 (p < 0.05, red color))				+ + (2 ≤ ratio < 5)		+ + (2 ≤ ratio < 5)			+ + (2 ≤ ratio < 5)		2A	40			BMC50 estimate for DNA strand breakage, rank among the eight nitrosamines (3D HepaRG spheroids [2]): lowest; BMC50 estimate for %MN, rank among the five positive responses (3D HepaRG spheroids [4]; PROAST exponential model): lowest; Number of different animal species in which tumors were induced [8]: 16
O=NN1CCN(C2CCCC2)CC1 [CPNP, N-cyclopentyl-4-nitrosopiperazine]	Carc.1B	+ + (2 ≤ ratio < 5)	2.3			− (The ratio ≤ 1.5-fold (p ≥ 0.05 vs. vehicle control, green color))	1.4	− (The ratio ≤ 1.5-fold (p ≥ 0.05 vs. vehicle control, green color))	1.4		− (The ratio ≤ 1.5-fold (p ≥ 0.05 vs. vehicle control, green color))	0.9			negative	negative	
CCN(N=O)C(C)C [NEIPA, N-nitrosoethylisopropylamine]	Carc.1B	+ + (2 ≤ ratio < 5)	2.4	induced	increased	− (The ratio ≤ 1.5-fold (p ≥ 0.05 vs. vehicle control, green color))	1.3	− (The ratio ≤ 1.5-fold (p ≥ 0.05 vs. vehicle control, green color))	1.1		− (The ratio ≤ 1.5-fold (p ≥ 0.05 vs. vehicle control, green color))	1.5		1100	negative	negative	Cytotoxicity (ATP assay) (2D HepaRG cells [11]): less than 30%; Cytotoxicity (ATP assay) (3D HepaRG spheroids [12]): less than 30%
CC(C)N(N=O)C(C)C [NDIPA, N-nitrosodiisopropylamine]	Carc.1B; Muta.1B	+ (1.5 ≤ ratio < 2)	1.8		increased	− (The ratio ≤ 1.5-fold (p ≥ 0.05 vs. vehicle control, green color))	1.2	− (The ratio ≤ 1.5-fold (p ≥ 0.05 vs. vehicle control, green color))	1.1		− (The ratio ≤ 1.5-fold (p ≥ 0.05 vs. vehicle control, green color))	1.1		850	negative	negative	BMC50 estimate for DNA strand breakage, rank among the eight nitrosamines (3D HepaRG spheroids [2]): highest; Cytotoxicity (ATP assay) (2D HepaRG cells [11]): less than 30%; Cytotoxicity (ATP assay) (3D HepaRG spheroids [12]): less than 30%; BMC50 value for γH2A.X responses, rank among the eight nitrosamines (3D HepaRG spheroids [13]): highest; Carcinogenicity in Sprague–Dawley rats (in words) (Sprague–Dawley rats): weak carcinogen
CCCCN(CCCC)N=O [NDBA, N-nitrosodibutylamine]	Carc.2	+ + (2 ≤ ratio < 5)	2.8		increased	+ + (2 ≤ ratio < 5)	2.3	+ (1.5 ≤ ratio < 2)	1.5	0.691	+ + (2 ≤ ratio < 5)	2.4	2B	1200			Lowest concentration increasing MN formation (Namalva cells): 10 µM; Lowest concentration increasing sister chromatid exchanges (Namalva cells): 1 µM; BMC50 value for γH2A.X responses, rank among the eight nitrosamines (3D HepaRG spheroids [13]): lowest; MN frequency [14]: didn’t increase
CN(N=O)c1ccccc1 [NMPA, N-nitrosomethylphenylamine]	Carc.2	+ + (2 ≤ ratio < 5)		induced	increased	+ + (2 ≤ ratio < 5)		− (The ratio ≤ 1.5-fold (p ≥ 0.05 vs. vehicle control, green color))			− (The ratio ≤ 1.5-fold (p ≥ 0.05 vs. vehicle control, green color))			280			
CCN(CC)N=O [NDEA, N-nitrosodiethylamine]	Carc.1A/1B; Muta.2	+ + (2 ≤ ratio < 5)	2.6	induced	increased	+ + (2 ≤ ratio < 5)	2.2	+ (1.5 ≤ ratio < 2)	1.7	0.0265	+ + (2 ≤ ratio < 5)	2.3	2A	280			Number of different animal species in which tumors were induced [8]: 26
